Converted amounts (≈) assume the structure as drawn. Where a name gives a salt, the structure may show the parent alone. Read-outs that look alike come from different tables or passages of the source.
Legend:
[1] = MTT assay, normal cell line; type: cell-based; conditions: human, WI-38 normal cell line
Outline: (§1)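 Cells grown in DMEM with 10% FBS, streptomycin 100 µg/mL and penicillin 100 IU/mL, at 37 °C, 5% CO2. Seeded at 6×10^4 cells/mL (80% confluence) and incubated overnight. Medium replaced with fresh medium holding test compound at 31.25–1000 ppm for 48 h.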

WI-38 = assay: MTT assay, normal cell line; type: cell-based; conditions: Homo sapiens, WI-38, WI-38 normal cell line
Outline: as §1

H2O2 anti-radicals study = assay: H2O2 anti-radicals study
Outline: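 2 mM H2O2 in 50 mM phosphate buffer, pH 7.4, mixed with 0.1 mL test compound at various concentrations. Absorbance at 230 nm read against blank after 10 min; H2O2 scavenging calculated from absorbance.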

[2] = DPPH radical scavenging assay
Outline: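 Test compound dilutions of 62.50–1000 µg/mL; 0.1 mL of each added to 3.0 mL DPPH in methanol. Incubated 30 min, then absorbance read at 517 nm. % scavenging = [(A0–A1)/A0]×100, where A0 is control and A1 is test absorbance. Ascorbic acid as reference.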

NIH/3T3 = assay: MTT assay; type: cell-based; conditions: Mus musculus, NIH3T3, 48 h
Outline: as §1

[3] = molecular target: acetylcholinesterase (AChE) (Electrophorus electricus, UniProt O42275); assay: biochemical; parameters: species or system electric eel
ABTS anti-radicals study = assay: ABTS anti-radicals study
Outline: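 ABTS (7 mM) combined with […] and held in the dark at 25 °C for 12–16 h to form radicals. Diluted in 0.01 M phosphate buffer, pH 7.4, to A734 of 0.70. 300 µL test compound solution added to 3.0 mL radical solution; decrease in absorbance recorded. Ascorbic acid as reference.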

Pheretima posthuma = assay: Anthelmintic study
Outline: (§2)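 P. posthuma (7–9 cm) collected from muddy soil; A. galli taken from domestic chicken intestine. Test compound suspended in distilled water with Tween 80 at 10, 20 and 40 mg. 25 mL per Petri dish, six worms per dish. […] Paralysis and death times recorded.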

MCF-7 = assay: MTT assay; type: cell-based; conditions: Homo sapiens, MCF7, 48 h
Outline: as §1

HCT-116 = assay: MTT assay; type: cell-based; conditions: Homo sapiens, HCT-116, 48 h
Outline: as §1

MDA-MB-231 = assay: MTT assay; type: cell-based; conditions: Homo sapiens, MDA-MB-231, 48 h
Outline: as §1

[4] = molecular target: butyrylcholinesterase (BChE) (Equus caballus, UniProt P81908); assay: Butyrylcholinesterase inhibitory assay; type: biochemical, equine; conditions: for inhibition at 62.5 µg/mL: read-out: Butyrylcholinesterase (BChE) Percent Inhibition (Mean±SEM), 62.5 μg/mL; for inhibition at 125 µg/mL: read-out: Butyrylcholinesterase (BChE) Percent Inhibition (Mean±SEM), 125 μg/mL; for inhibition at 250 µg/mL: read-out: Butyrylcholinesterase (BChE) Percent Inhibition (Mean±SEM), 250 μg/mL; for inhibition at 1000 µg/mL: read-out: Butyrylcholinesterase (BChE) Percent Inhibition (Mean±SEM), 1000 μg/mL
Ascaridia galli = assay: Anthelmintic study
Outline: as §2

α-glucosidase = α-glucosidase (Saccharomyces cerevisiae, UniProt P53341); assay: α-Glucosidase inhibition chromogenic assay; type: biochemical
[5] = 1000 µg/mL, listed as test compound
[6] = 40 mg/mL, listed as test compound
[7] = 40 mg/mL, listed as albendazole

Chain of α-glucosidase (P53341 whole entry): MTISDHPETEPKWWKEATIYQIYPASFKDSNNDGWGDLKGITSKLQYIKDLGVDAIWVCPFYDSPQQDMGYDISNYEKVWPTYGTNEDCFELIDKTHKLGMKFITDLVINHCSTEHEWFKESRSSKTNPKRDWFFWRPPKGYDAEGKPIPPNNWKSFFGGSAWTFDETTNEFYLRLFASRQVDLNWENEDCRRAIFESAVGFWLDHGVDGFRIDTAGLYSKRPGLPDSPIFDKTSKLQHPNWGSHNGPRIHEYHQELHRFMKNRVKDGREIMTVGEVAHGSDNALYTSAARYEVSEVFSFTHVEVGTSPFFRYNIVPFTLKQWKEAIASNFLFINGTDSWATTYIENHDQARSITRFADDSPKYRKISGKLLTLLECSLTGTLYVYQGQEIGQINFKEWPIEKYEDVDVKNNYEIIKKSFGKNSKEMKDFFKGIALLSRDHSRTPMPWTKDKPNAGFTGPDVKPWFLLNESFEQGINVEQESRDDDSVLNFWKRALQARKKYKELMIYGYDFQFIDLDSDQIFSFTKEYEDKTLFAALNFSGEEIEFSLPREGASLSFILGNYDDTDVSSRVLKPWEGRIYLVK
Chain of butyrylcholinesterase (BChE) (P81908 whole entry): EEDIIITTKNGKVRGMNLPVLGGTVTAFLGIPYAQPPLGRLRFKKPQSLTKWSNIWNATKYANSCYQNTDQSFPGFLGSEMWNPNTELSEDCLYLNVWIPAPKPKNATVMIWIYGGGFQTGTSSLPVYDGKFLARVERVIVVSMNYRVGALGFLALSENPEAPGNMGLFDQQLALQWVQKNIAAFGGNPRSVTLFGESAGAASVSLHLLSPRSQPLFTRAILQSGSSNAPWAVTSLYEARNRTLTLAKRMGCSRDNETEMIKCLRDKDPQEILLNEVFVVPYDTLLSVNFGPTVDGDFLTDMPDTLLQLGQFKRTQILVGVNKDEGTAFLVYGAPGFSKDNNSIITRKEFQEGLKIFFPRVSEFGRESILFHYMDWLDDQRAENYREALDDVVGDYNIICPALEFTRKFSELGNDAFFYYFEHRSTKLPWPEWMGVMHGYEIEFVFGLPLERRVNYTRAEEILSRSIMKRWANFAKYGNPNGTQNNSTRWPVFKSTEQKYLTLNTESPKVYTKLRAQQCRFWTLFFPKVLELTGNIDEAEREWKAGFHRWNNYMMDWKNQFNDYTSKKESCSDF
Chain of acetylcholinesterase (AChE) (O42275 24-633): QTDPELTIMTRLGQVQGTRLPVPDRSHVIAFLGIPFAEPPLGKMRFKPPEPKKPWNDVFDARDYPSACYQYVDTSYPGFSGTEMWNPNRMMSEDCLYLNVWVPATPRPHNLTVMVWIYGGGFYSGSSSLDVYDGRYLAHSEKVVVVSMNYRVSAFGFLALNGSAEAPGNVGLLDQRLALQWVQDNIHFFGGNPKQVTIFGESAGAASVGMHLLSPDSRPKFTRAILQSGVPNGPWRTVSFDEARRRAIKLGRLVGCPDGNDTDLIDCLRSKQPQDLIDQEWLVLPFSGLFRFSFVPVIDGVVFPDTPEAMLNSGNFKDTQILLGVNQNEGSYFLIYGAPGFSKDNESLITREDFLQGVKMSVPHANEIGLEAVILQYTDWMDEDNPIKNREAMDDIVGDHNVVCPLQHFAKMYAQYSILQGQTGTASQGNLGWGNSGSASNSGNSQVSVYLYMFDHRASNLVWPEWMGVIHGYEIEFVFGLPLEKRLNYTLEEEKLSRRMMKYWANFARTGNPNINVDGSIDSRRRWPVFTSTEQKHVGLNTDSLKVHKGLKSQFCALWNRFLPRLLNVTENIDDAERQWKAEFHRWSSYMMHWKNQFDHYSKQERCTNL

## CCC(C=O)C1CC(=O)N(c2ccccc2)C1=O (centres unmarked) [2-(2,5-dioxo-1-phenylpyrrolidin-3-yl)butanal]
[1]
  cytotoxicity at 48 h, 1000 ppm: 16%
WI-38
  IC50: > 3000 µg/mL
H2O2 anti-radicals study
  H2O2 IC50 value: 752.21 µg/mL
H2O2 anti-radicals study; 62.5 µg/mL
  H2O2 % Inhibition (Mean±SEM): 26.08±2.66%
H2O2 anti-radicals study; 125 µg/mL
  H2O2 % Inhibition (Mean±SEM): 31.58±1.40%
H2O2 anti-radicals study; 250 µg/mL
  H2O2 % Inhibition (Mean±SEM): 39.92±2.08%
H2O2 anti-radicals study; 500 µg/mL
  H2O2 % Inhibition (Mean±SEM): 46.08±1.36%
H2O2 anti-radicals study; 1000 µg/mL
  H2O2 % Inhibition (Mean±SEM): 54.82±1.82%
[2]
  DPPH IC50 value: 139.74 µg/mL
[2]; 62.5 µg/mL
  DPPH % Inhibition (Mean±SEM): 33.32±2.04%
[2]; 125 µg/mL
  DPPH % Inhibition (Mean±SEM): 49.01±1.28%
[2]; 250 µg/mL
  DPPH % Inhibition (Mean±SEM): 61.41±2.36%
[2]; 500 µg/mL
  DPPH % Inhibition (Mean±SEM): 71.36±1.92%
[2]; 1000 µg/mL
  DPPH % Inhibition (Mean±SEM): 72.85±1.17%
[2]; [5]
  DPPH % Inhibition (Mean±SEM): 75.84±1.58%
[2]; listed as test compound
  DPPH IC50 value: 84.36 µg/mL
NIH/3T3
  IC50: 181 µg/mL (≈ 738 µM)
[3]
  IC50: 422 µM
[3]; 1000 µg/mL
  Acetylcholinesterase (AChE) Percent Inhibition (Mean±SEM): 71.3±1.9%
[3]; read-out: Acetylcholinesterase (AChE) Percent Inhibition (Mean±SEM), 62.5 μg/mL
  inhibition at 62.5 µg/mL: 39.6%
[3]; read-out: Acetylcholinesterase (AChE) Percent Inhibition (Mean±SEM), 125 μg/mL
  inhibition at 125 µg/mL: 55.9%
[3]; read-out: Acetylcholinesterase (AChE) Percent Inhibition (Mean±SEM), 250 μg/mL
  inhibition at 250 µg/mL: 61.2%
[3]; read-out: Acetylcholinesterase (AChE) Percent Inhibition (Mean±SEM), 500 μg/mL
  inhibition at 500 µg/mL: 65.4%
[3]; read-out: Acetylcholinesterase (AChE) Percent Inhibition (Mean±SEM), 1000 μg/mL
  inhibition at 1000 µg/mL: 71.3 ± 1.92%
ABTS anti-radicals study
  ABTS IC50 value: 84.36 µg/mL
ABTS anti-radicals study; 62.5 µg/mL
  ABTS % Inhibition (Mean±SEM): 48.08±2.19%
ABTS anti-radicals study; 125 µg/mL
  ABTS % Inhibition (Mean±SEM): 57.22±1.63%
ABTS anti-radicals study; 250 µg/mL
  ABTS % Inhibition (Mean±SEM): 61.28±0.84%
ABTS anti-radicals study; 500 µg/mL
  ABTS % Inhibition (Mean±SEM): 68.35±1.96%
ABTS anti-radicals study; 1000 µg/mL
  ABTS % Inhibition (Mean±SEM): 75.84±1.58%
ABTS anti-radicals study; [5]
  ABTS % Inhibition (Mean±SEM): 72.85±1.17%
ABTS anti-radicals study; listed as test compound
  ABTS IC50 value: 139.74 µg/mL
Pheretima posthuma; 10 mg/mL
  Pheretima posthuma Death Time: 23.67 ± 1.52 min
  Pheretima posthuma Paralysis Time: 06.67 ± 1.08 min
Pheretima posthuma; 20 mg/mL
  Pheretima posthuma Death Time: 19.23 ± 2.56 min
  Pheretima posthuma Paralysis Time: 05.68 ± 0.34 min
Pheretima posthuma; 40 mg/mL
  Pheretima posthuma Death Time: 14.71 ± 1.73 min
  Pheretima posthuma Paralysis Time: 02.48 ± 1.62 min
Pheretima posthuma; [6]
  Pheretima posthuma Death Time: 14.71 min
  Pheretima posthuma Paralysis Time: 2.48 min
MCF-7
  IC50: 277 µg/mL (≈ 1130 µM)
HCT-116
  IC50: 78 µg/mL (≈ 318 µM)
MDA-MB-231
  IC50: 231 µg/mL (≈ 942 µM)
[4]
  IC50: 539 µM
  inhibition at 62.5 µg/mL: 36.9%
  inhibition at 125 µg/mL: 49.3%
  inhibition at 250 µg/mL: 52.7%
  inhibition at 1000 µg/mL: 73.4 ± 1.92%
[4]; 1000 µg/mL
  Butyrylcholinesterase (BChE) Percent Inhibition (Mean±SEM): 73.4±1.9%
[4]; read-out: Butyrylcholinesterase (BChE) Percent Inhibition (Mean±SEM), 500 μg/mL
  inhibition at 500 µg/mL: 64.3%
Ascaridia galli; 10 mg/mL
  Ascaridia galli Death Time: 18.42 ± 1.70 min
  Ascaridia galli Paralysis Time: 06.54 ± 1.67 min
Ascaridia galli; 20 mg/mL
  Ascaridia galli Death Time: 11.36 ± 1.94 min
  Ascaridia galli Paralysis Time: 04.82 ± 1.38 min
Ascaridia galli; 40 mg/mL
  Ascaridia galli Death Time: 09.39 ± 1.48 min
  Ascaridia galli Paralysis Time: 02.19 ± 0.96 min

## C[C@H]1O[C@H](O[C@H]2[C@H](O)[C@@H](O)[C@@H](O[C@H]3[C@H](O)[C@@H](O)C(O)O[C@@H]3CO)O[C@@H]2CO)[C@H](O)[C@@H](O)[C@@H]1N[C@H]1C=C(CO)[C@@H](O)[C@H](O)[C@H]1O (some centres unmarked) [Acarbose, acarbose]
α-glucosidase; 31.25 µg/mL
  Percent α-glucosidase inhibition: 59.7±1.7%
α-glucosidase; 62.5 µg/mL
  Percent α-glucosidase inhibition: 67.3±2.8%
α-glucosidase; 125 µg/mL
  Percent α-glucosidase inhibition: 71.7±1.7%
α-glucosidase; 250 µg/mL
  Percent α-glucosidase inhibition: 74.4± 2.3%
α-glucosidase; 500 µg/mL
  Percent α-glucosidase inhibition: 81.7±2.6%
α-glucosidase; 1000 µg/mL
  Percent α-glucosidase inhibition: 86.7±2.6%

## CCCSc1ccc2nc(NC(=O)OC)[nH]c2c1 [Alb, Albendazole, reference compound]
Pheretima posthuma; 10 mg/mL
  Pheretima posthuma Death Time: 48.70 ± 2.06 min
  Pheretima posthuma Paralysis Time: 09.08 ± 1.56 min
Pheretima posthuma; 20 mg/mL
  Pheretima posthuma Death Time: 39.33 ± 1.54 min
  Pheretima posthuma Paralysis Time: 07.24 ± 1.38 min
Pheretima posthuma; 40 mg/mL
  Pheretima posthuma Death Time: 28.92 ± 2.68 min
  Pheretima posthuma Paralysis Time: 04.67 ± 0.57 min
Pheretima posthuma; [7]
  Pheretima posthuma Death Time: 28.92 min
  Pheretima posthuma Paralysis Time: 4.67 min
Ascaridia galli; 10 mg/mL
  Ascaridia galli Death Time: 36.32 ± 1.36 min
  Ascaridia galli Paralysis Time: 11.26 ± 2.81 min
Ascaridia galli; 20 mg/mL
  Ascaridia galli Death Time: 32.56 ± 1.93 min
  Ascaridia galli Paralysis Time: 09.45 ± 1.63 min
Ascaridia galli; 40 mg/mL
  Ascaridia galli Death Time: 25.68 ± 3.62 min
  Ascaridia galli Paralysis Time: 07.18 ± 1.74 min

## O=C1O[C@H]([C@@H](O)CO)C(O)=C1O [Ascorbic acid, ascorbic acid, reference compound]
H2O2 anti-radicals study
  H2O2 IC50 value: 29.73 µg/mL
H2O2 anti-radicals study; 62.5 µg/mL
  H2O2 % Inhibition (Mean±SEM): 56.67±1.67%
H2O2 anti-radicals study; 125 µg/mL
  H2O2 % Inhibition (Mean±SEM): 61.33±1.33%
H2O2 anti-radicals study; 250 µg/mL
  H2O2 % Inhibition (Mean±SEM): 68.85±1.85%
H2O2 anti-radicals study; 500 µg/mL
  H2O2 % Inhibition (Mean±SEM): 74.67±0.67%
H2O2 anti-radicals study; 1000 µg/mL
  H2O2 % Inhibition (Mean±SEM): 78.00±1.15%
[2]
  DPPH IC50 value: 11.39 µg/mL
[2]; 62.5 µg/mL
  DPPH % Inhibition (Mean±SEM): 61.35±0.18%
[2]; 125 µg/mL
  DPPH % Inhibition (Mean±SEM): 66.20±0.15%
[2]; 250 µg/mL
  DPPH % Inhibition (Mean±SEM): 73.42±0.11%
[2]; 500 µg/mL
  DPPH % Inhibition (Mean±SEM): 78.62±0.17%
[2]; 1000 µg/mL
  DPPH % Inhibition (Mean±SEM): 83.53±0.20%
ABTS anti-radicals study
  ABTS IC50 value: 18.04 µg/mL
ABTS anti-radicals study; 62.5 µg/mL
  ABTS % Inhibition (Mean±SEM): 59.12±0.34%
ABTS anti-radicals study; 125 µg/mL
  ABTS % Inhibition (Mean±SEM): 64.47±0.49%
ABTS anti-radicals study; 250 µg/mL
  ABTS % Inhibition (Mean±SEM): 69.75±0.14%
ABTS anti-radicals study; 500 µg/mL
  ABTS % Inhibition (Mean±SEM): 76.59±0.30%
ABTS anti-radicals study; 1000 µg/mL
  ABTS % Inhibition (Mean±SEM): 81.85±0.18%

## COc1ccc2c3c1O[C@H]1C[C@@H](O)C=C[C@@]31CCN(C)C2 [Galanthamine, Galanthamine hydrobromide, reference compound]
[4]
  inhibition at 62.5 µg/mL: 71.4%
  inhibition at 125 µg/mL: 78.6%
  inhibition at 250 µg/mL: 82.8%
  inhibition at 1000 µg/mL: 95%
